Screening data from PubChem BioAssay.
Sampled rows, rich in hits. Any-hit rate of the full collection: about 1.8%.
CHRM5 PAM = CHRM5 positive allosteric modulation. CHO-K1 hM5, Fluo-8 calcium, ACh EC20 PAM; 0% = ACh EC20, 100% = ACh EC100. activation, % at 3 µM. hit rate 0.3% among 360,000;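 active means activation above the run cutoff, the mean activation of all test compounds plus 3 SD, cut at about 18% in these data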
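system = human M5 receptor in CHO-K1 cells | compound = one concentration, 3 µM final (nominal) | schedule = Post-acetylcholine fluorescence recording 140 s | signal = Fluo-8 calcium dye fluorescence, kinetic read | benchmarks = low control EC20 acetylcholine (0%), high control EC100 acetylcholine (100%) | repeats = singlicate, one well per test compound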
CHRM5 agonist = agonists of human muscarinic M5 receptor (CHRM5). hit rate 0.19% among 360,000. AID 624037. activation, % at 3 µM. CHO-K1 hM5 cells, Fluo-8 calcium fluorescence; 0% DMSO wells, 100% maximal acetylcholine response;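 active means activation above the run's mean over test compounds plus 3 SD, cut at about 23% in these data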;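 further: signal is peak over basal fluorescence ratio across the kinetic read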
CHRM4 PAM = positive allosteric modulators of human muscarinic M4 receptor; CHO-K1 hM4/Gqi5, Fluo-8 calcium fluorescence, ACh EC20; 0% = ACh EC20, 100% = maximal ACh; activation, % at 3 µM; AID 624126; hit rate 0.4% among 360,000; P08173;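 active means activation above its plate's cutoff, the mean activation of sample wells plus 3 SD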
Target sequence (P08173 whole entry, looked up): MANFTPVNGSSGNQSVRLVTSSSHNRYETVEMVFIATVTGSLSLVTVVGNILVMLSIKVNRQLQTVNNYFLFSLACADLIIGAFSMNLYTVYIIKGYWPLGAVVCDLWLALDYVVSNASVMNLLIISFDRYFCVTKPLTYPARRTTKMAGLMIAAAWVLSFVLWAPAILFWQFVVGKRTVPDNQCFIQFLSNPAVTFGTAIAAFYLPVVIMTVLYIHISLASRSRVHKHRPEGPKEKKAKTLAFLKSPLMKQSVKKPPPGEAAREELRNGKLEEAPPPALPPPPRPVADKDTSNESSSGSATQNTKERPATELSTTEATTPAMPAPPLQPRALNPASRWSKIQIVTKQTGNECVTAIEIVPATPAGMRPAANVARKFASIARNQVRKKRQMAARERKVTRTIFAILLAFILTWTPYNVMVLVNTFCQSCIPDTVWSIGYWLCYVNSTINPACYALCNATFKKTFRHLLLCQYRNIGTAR
CHRM4 agonist = agonists of human muscarinic M4 receptor (CHRM4); hit rate 0.14% among 360,000; activation, % at 3 µM; AID 624127; CHO-K1 hM4/Gqi5, Fluo-8 calcium fluorescence; vehicle 0%, full acetylcholine response 100%; P08173;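 active means activation above the run mean over all test wells plus 3 SD, cut at about 32% in these data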;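 further: peak over basal fluorescence ratio per well then scaled between controls; 0% = DMSO wells and 100% = acetylcholine at EC100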
CHRM4 antagonist = CHRM4 antagonism in calcium assay | inhibition, % at 3 µM | P08173 | CHO-hM4 cells, ACh EC80, Fluo-8 calcium fluorescence | hit rate 0.73% among 360,000;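 active means inhibition above its plate's cutoff, the mean inhibition of sample wells plus 3 SD, cut at about 27% in these data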;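 further: 0% = acetylcholine EC80 with DMSO and 100% = DMSO without agonist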
M5 antag = blocks acetylcholine activation of human M5 receptor. P08912. CHO-hM5 cells, Fluo-8 calcium fluorescence, ACh EC80. inhibition, % at 3 µM. hit rate 0.59% among 360,000;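 active means inhibition above a per-plate cutoff, the mean of that plate's test compounds plus 3 SD, cut at about 27% in these data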;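 further: 0% = acetylcholine EC80 with DMSO and 100% = DMSO without agonist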
Numbers without * were called inactive.

CCCCn1nnc(NC(=O)CC23CC4CC(CC(C4)C2)C3)n1 was read as CHRM5 PAM 2, CHRM5 agonist 3, CHRM4 PAM 15*, CHRM4 agonist 1, CHRM4 antagonist -8 and M5 antag 3.
Screening Cc1nc(N)sc1C(=O)N/N=C/c1ccccc1[N+](=O)[O-] returned CHRM5 PAM 12, CHRM5 agonist 1, CHRM4 PAM 22*, CHRM4 agonist 3, CHRM4 antagonist -11 and M5 antag -11.
For O=C(CC[C@H]1O[C@@H](n2cnc3c(NC(=O)c4ccccc4)ncnc32)[C@H](O)[C@@H]1O)NCCc1cc2ccccc2[nH]1 the results were CHRM5 PAM 5, CHRM5 agonist 3, CHRM4 PAM 11, CHRM4 agonist 0, CHRM4 antagonist -9 and M5 antag -12.
Screening CCN(CC(=O)Nc1ccc(OC)cc1)C(=O)CN1C(=O)NC(C)(c2ccc3ccccc3c2)C1=O (centres undefined) returned CHRM5 PAM -11, CHRM5 agonist -6, CHRM4 PAM -3, CHRM4 agonist 4, CHRM4 antagonist 4 and M5 antag 32*.
For Cc1ccc([N+](=O)[O-])cc1NC(=O)Nc1cccc(F)c1 the results were CHRM5 PAM -17, CHRM5 agonist 10, CHRM4 PAM -16, CHRM4 agonist 23, CHRM4 antagonist 22 and M5 antag 30*.
Cc1ccc(/C=N/N2CCN(Cc3ccc(Cl)cc3)CC2)o1 was read as CHRM5 PAM -3, CHRM5 agonist -2, CHRM4 PAM -2, CHRM4 agonist 5, CHRM4 antagonist 31* and M5 antag 6.
O=C(Cc1cccs1)Nc1cccc(-c2nc3cc4ccccc4cc3[nH]2)c1 was read as CHRM5 PAM -18, CHRM5 agonist -2, CHRM4 PAM -13, CHRM4 agonist 9, CHRM4 antagonist 16 and M5 antag 27*.
For Cc1cc(C(=O)N/N=C/c2c(C)[nH]n(-c3ccccc3)c2=O)n[nH]1 the results were CHRM5 PAM 19*, CHRM5 agonist -4, CHRM4 PAM 7, CHRM4 agonist 0, CHRM4 antagonist -2 and M5 antag -15.
COc1ccccc1OCCNC(=O)CCC(=O)N1CCOCC1 was read as CHRM5 PAM -6, CHRM5 agonist -4, CHRM4 PAM 7, CHRM4 agonist 1, CHRM4 antagonist -28 and M5 antag 2.
For C=CCN(C(=O)CN1CCCCC1)c1nc(-c2ccccc2)cs1 the results were CHRM5 PAM -4, CHRM5 agonist -8, CHRM4 PAM -11, CHRM4 agonist 0, CHRM4 antagonist 6 and M5 antag 12.
Screening C#CCOCCOCCOCCNc1nc(N2CCN(C(=O)[C@H](CC(N)=O)n3cc(C(N)[C@@H](C)CC)nn3)CC2)nc(N2CCN(C(=O)[C@H](CCC(=O)O)n3cc([C@@H](N)CCCCN)nn3)CC2)n1 (some centres undefined) returned CHRM5 PAM 5, CHRM5 agonist 4, CHRM4 PAM -2, CHRM4 agonist 0, CHRM4 antagonist 1 and M5 antag -4.
`COc1ccc([C@H]2CC(=O)C=C(c3ccc(Cl)c(Cl)c3)C2)cc1` gave CHRM5 PAM 4, CHRM5 agonist 5, CHRM4 PAM 5, CHRM4 agonist 2, CHRM4 antagonist 4 and M5 antag 5.
Screening COc1ccc2ccccc2c1-c1sc(Nc2ccccc2)n[n+]1-c1ccc(F)cc1 returned CHRM5 PAM -33, CHRM5 agonist 28*, CHRM4 PAM -8, CHRM4 agonist 32*, CHRM4 antagonist 9 and M5 antag 35*.
`C=CCN1C(=O)S/C(=C\c2ccc(N3CCOCC3)cc2C)C1=O` gave CHRM5 PAM -2, CHRM5 agonist 2, CHRM4 PAM 27*, CHRM4 agonist 5, CHRM4 antagonist -6 and M5 antag 2.
`O=C(COC(=O)c1ccc(F)cc1F)Nc1ccc(S(=O)(=O)N2CCOCC2)cc1` gave CHRM5 PAM -1, CHRM5 agonist 3, CHRM4 PAM 3, CHRM4 agonist 6, CHRM4 antagonist -8 and M5 antag 1.
C[C@H](CO)N1C[C@H](C)[C@@H](CN(C)S(=O)(=O)c2cccs2)Oc2ccc(NC(=O)Nc3ccc4c(c3)OCO4)cc2C1=O was read as CHRM5 PAM -4, CHRM5 agonist -2, CHRM4 PAM -1, CHRM4 agonist 1, CHRM4 antagonist 10 and M5 antag 14.
`CCOc1ccc2c(c1)c(N=O)c(O)n2C` gave CHRM5 PAM 20*, CHRM5 agonist 0, CHRM4 PAM 7, CHRM4 agonist 0, CHRM4 antagonist 3 and M5 antag 3.
O=C(COc1ccccc1)Nc1nc2cc3c(cc2s1)OCO3 was read as CHRM5 PAM -7, CHRM5 agonist -3, CHRM4 PAM -1, CHRM4 agonist 5, CHRM4 antagonist 0 and M5 antag 27*.
O=C1NC[C@@H](c2ccccc2)OC(=O)[C@H](Cc2ccc(F)cc2)C/C=C\C[C@@H]1CC(=O)N(CCO)Cc1ccccc1 was read as CHRM5 PAM -29, CHRM5 agonist 0, CHRM4 PAM -13, CHRM4 agonist 27, CHRM4 antagonist 27* and M5 antag 14.
`c1ccc(CNc2nc(NCc3cccs3)nc3ccsc23)cc1` gave CHRM5 PAM -22, CHRM5 agonist 14, CHRM4 PAM -14, CHRM4 agonist 40*, CHRM4 antagonist 16 and M5 antag 42*.
For C[C@H]1CC[C@@]2(O[C@@H](CCO)C[C@@H](O)[C@@H]2O)O1 the results were CHRM5 PAM 1, CHRM5 agonist 4, CHRM4 PAM 14, CHRM4 agonist 1, CHRM4 antagonist 3 and M5 antag -1.
`COc1ccc(CNC(=O)COC(=O)[C@H](Cc2c[nH]c3ccccc23)NC(=O)c2cccs2)cc1` gave CHRM5 PAM -14, CHRM5 agonist 0, CHRM4 PAM -23, CHRM4 agonist 12, CHRM4 antagonist 31* and M5 antag 11.
COc1cc(-c2cnc3c(NC(C)=O)cc(-c4ccccc4CN(C)C)cn23)cc(OC)c1OC was read as CHRM5 PAM 1, CHRM5 agonist -3, CHRM4 PAM 4, CHRM4 agonist 0, CHRM4 antagonist -3 and M5 antag -1.
`COCCNc1ncnc2c1cnn2-c1ccc(Cl)cc1` gave CHRM5 PAM -4, CHRM5 agonist 2, CHRM4 PAM 13, CHRM4 agonist 6, CHRM4 antagonist 28* and M5 antag 19.
Screening COc1ccc(C(=O)Nc2c(N)nc(SCC(=O)Nc3ccc(NC(C)=O)cc3)[nH]c2=O)cc1 returned CHRM5 PAM -8, CHRM5 agonist -2, CHRM4 PAM 8, CHRM4 agonist 1, CHRM4 antagonist -6 and M5 antag 8.
